Rows were chosen to be rich in hits. Some 6.5% of all compounds tested hit in one or more screens of this group.
tolC growth inh = growth inhibitors of E. coli tolC mutant, primary screen, strain BW25113 ΔtolC::kan, 384-well | growth inhibition, % at 10 µM (by protocol) | OD615 | 65,000 tested, 2.2% active;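 active = growth inhibition at or above a cutoff equal to the mean over every tested compound plus 3 SD, cut at about 60% in these data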;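 note: growth measured after 20 h incubation at 37 °C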
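signal = optical density read at 615 nm | test system = E. coli ΔtolC::kan strain BW25113 | timing = 20 h compound exposure of bacteria at 37 °C | buffer or medium = LB medium plus 50 µg/mL kanamycin | compound dosing = 10 µM final, single dose | evaluation = % inhibition of E. coli growth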
PostGolgi yeast = phenotypic screen on post-Golgi transport, primary screen. 98,000 tested, 0.9% active. inhibition, % at 10 µM. post-Golgi transport phenotypic cell assay;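 note: yeast cells grown in 1536-well plates; yeast grown about 18 h at 30C before absorbance read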
PostGolgi ctrl = growth inhibition of yeast control strain, primary screen, counter-screen for post-Golgi transport modulator project. efflux-deficient yeast background strain, growth absorbance A615, 16 h. inhibition, % at 10 µM. 98,000 tested, 5% active
Candida biofilm = clotrimazole potentiators killing Candida biofilms, primary screen, with clotrimazole, Alamar Blue; C. albicans biofilm + clotrimazole; inhibition, % at 6 µM; 85,000 tested, 0.14% active;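 active = inhibition above 20%; inactive = inhibition below 20%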;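 note: preformed 24 hr biofilms exposed to compound for 48 hr; 0% = biofilm without compound and 100% = blank killed by clotrimazole plus chlorhexidine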
PTK2B oligo ant = antagonists of Pyk2 self-association, primary screen, Q293 cells, FERM NanoBiT luminescence, HTS; Protein-tyrosine kinase 2-beta (Homo sapiens), Q14289; 99,000 tested, 0.83% active; z-score (the deposit names both 25 µM and 10 µM); stronger effect = lower value;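 active = Z-score of -3 or lower, scaled per plate to the spread of control and sample wells; inactive = z-score above -3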;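 note: negative z-score means lost luminescence so less FERM oligomerization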
Target sequence (Q14289 whole entry, looked up): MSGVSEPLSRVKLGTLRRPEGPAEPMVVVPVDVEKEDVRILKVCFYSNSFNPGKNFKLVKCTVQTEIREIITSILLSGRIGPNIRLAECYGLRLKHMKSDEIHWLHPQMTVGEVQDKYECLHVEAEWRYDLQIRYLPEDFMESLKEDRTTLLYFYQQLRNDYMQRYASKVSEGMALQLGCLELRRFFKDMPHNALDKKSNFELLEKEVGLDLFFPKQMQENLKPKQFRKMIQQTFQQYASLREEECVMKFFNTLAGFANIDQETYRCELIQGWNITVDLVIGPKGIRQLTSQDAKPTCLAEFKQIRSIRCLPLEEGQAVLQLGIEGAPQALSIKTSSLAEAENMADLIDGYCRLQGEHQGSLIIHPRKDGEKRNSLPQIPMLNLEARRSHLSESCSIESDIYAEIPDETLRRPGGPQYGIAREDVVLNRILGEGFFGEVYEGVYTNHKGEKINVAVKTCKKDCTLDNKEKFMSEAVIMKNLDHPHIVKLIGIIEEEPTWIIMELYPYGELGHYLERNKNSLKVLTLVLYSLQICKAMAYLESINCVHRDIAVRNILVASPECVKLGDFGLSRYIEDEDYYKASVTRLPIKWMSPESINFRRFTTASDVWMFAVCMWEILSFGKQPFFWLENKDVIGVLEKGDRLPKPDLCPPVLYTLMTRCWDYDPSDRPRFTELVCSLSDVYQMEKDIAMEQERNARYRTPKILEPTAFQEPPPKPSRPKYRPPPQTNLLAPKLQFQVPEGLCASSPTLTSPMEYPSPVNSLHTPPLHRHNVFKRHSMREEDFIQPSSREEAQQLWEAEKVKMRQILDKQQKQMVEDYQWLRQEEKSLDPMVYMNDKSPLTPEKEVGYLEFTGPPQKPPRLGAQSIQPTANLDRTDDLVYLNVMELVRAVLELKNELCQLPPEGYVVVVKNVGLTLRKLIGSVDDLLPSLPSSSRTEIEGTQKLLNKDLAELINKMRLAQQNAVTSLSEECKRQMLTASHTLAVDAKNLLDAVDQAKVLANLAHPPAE
Ecoli WT expand = growth inhibitors of wild-type E. coli, primary screen, strain BW25113, expanded library, OD600; OD600 absorbance; growth inhibition, % at 100 µM; 98,000 tested, 0.15% active; AID 710, 2007;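 active = growth inhibition above about 50% at one test dose, limit read from the data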;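 note: growth measured after 20 h incubation at 37 °C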
* marks the source's active call; other numbers are inactive results; / = no result given. Cut-off read from the data, not from the text of the source, unless noted: active = inhibition above about 30%; inactive = the rest.

SMILES	tolC growth inh	PostGolgi yeast	PostGolgi ctrl	Candida biofilm	PTK2B oligo ant	Ecoli WT expand
O=C(Nc1ncnc2sc3c(c12)CCCCC3)c1ccccc1	/	48*	33*	-4	-0.31	2
CCC(C)c1ccc(NC(=O)C2CCN(c3ncccn3)CC2)cc1 (stereo not drawn)	/	/	/	6	-0.7	/
COC(=O)c1nn(-c2ccccc2)nc1-c1nn(-c2ccccc2)nc1C(=O)OC	/	36*	77*	5	-1.2	-10
CC1CCN(S(=O)(=O)c2ccc3c(c2)oc(=O)n3CC(=O)N2c3ccccc3CC2C)CC1 (stereo not drawn)	11	-7	4	10	/	-1
S=C(c1ccc(-c2ccc(Cl)c(Cl)c2)o1)N1CCOCC1	65*	-7	17	10	-0.11	-5
OCCN1CCOCCN(CCO)CCOCC1	-21	-4	0	6	-1.4	-5
Cc1cccc(-n2nnc(C(=O)N3CCc4ccccc4C3)c2N)c1	55	-1	34*	10	-0.4	-14
CCCCSC1=C(C#N)C(c2ccccc2C)CC(=O)N1 (stereo not drawn)	-9	11	33*	2	/	-1
COc1ccc(N2CCN(c3nc(NCCc4ccc(OC)c(OC)c4)nc(OC)n3)CC2)cc1	11	5	20	7	-3.1*	1
O=c1c2cccc3c2c(nn1CN1CCOCC1)-c1ccccc1-3	80*	41*	2	/	-0.63	14
O=C(c1ccccc1-c1nc2ccccc2[nH]1)N1CCCCC1	-9	-6	5	/	1.8	3
CCCN(CCC)C(=O)c1ccc2c(c1)N(Cc1ccccc1)C(=O)CS2=O (stereo not drawn)	0	4	17	8	/	0
N#CC1(c2ccc(NC(=O)c3ccccc3F)cc2)CCCC1	/	/	/	/	-0.23	/
O=S(=O)(Nc1ccc2c3c(cccc13)CC2)c1ccc(F)cc1	/	-9	40*	/	-0.34	5
CCn1c(Cc2cccc3ccccc23)nnc1SCC(=O)Nc1nccs1	/	/	/	3	0.39	/
O=[N+]([O-])c1cc(Cl)cc(C2=NCCN2)c1	/	1	11	5	-0.45	13
Cn1c(SCc2nnc(-c3ccccc3Br)o2)nc2sc3c(c2c1=O)CCC3	24	-9	45*	1	-1.1	-14
CN1C2=NCCN2C(=O)c2ccccc21	/	-3	-12	5	0.29	5
O=C(CCC(=O)NNC(=O)Nc1ccc(Cl)cc1)NCc1ccccc1	/	-1	-1	/	0.13	1
O=C1c2ccccc2C(=O)N1CN(C(=O)c1ccccc1[N+](=O)[O-])c1ccc(F)cc1	/	/	/	/	-0.43	/
Cc1ccc(-c2noc(CSc3nnc(Cc4ccccc4)n3-c3ccc(Cl)cc3)n2)cc1	/	-6	37*	-4	-0.19	-35
CC(C)(C)NC(=O)COC(=O)Cc1ccc(Cl)cc1	-2	1	-5	7	0.39	7
CC(C)Cc1nnc(NC(=O)c2ccc([N+](=O)[O-])cc2)s1	/	0	16	/	-1.8	-5
c1ccc(-c2cn3c(n2)-c2ccccc2C3)cc1	/	/	/	/	0.35	/
COc1ccc(CS(=O)(=O)/C(Cl)=C(/Cl)C(=O)Nc2ccc(OC)nc2)cc1	/	29	65*	5	-1.3	4
SMILES	tolC growth inh	PostGolgi yeast	PostGolgi ctrl	Candida biofilm	PTK2B oligo ant	Ecoli WT expand
c1csc(Cn2c(-c3cccs3)nc3ccccc32)c1	7	-5	27	2	-2.7	-10
Nc1nc(CN2CCCCCC2)nc(Nc2ccccc2)n1	/	-5	-4	7	0.46	9
CN(C)C(=O)c1cn(-c2ccccc2)nc1-c1cccs1	/	-8	3	-4	-0.32	-5
COC(=O)C1=C(C(=O)OC)SC2(S1)C(C(=O)OC)=C(C(=O)OC)SC1=C2c2cc(C)ccc2NC1(C)C	/	-4	4	-2	-1.6	-5
CC(C)(C)NC(=O)CN(C(=O)Cn1nnc(-c2ccccc2F)n1)c1cccc2c1CCCC2	/	12	-2	/	-0.66	-5
CN1C(=O)/C(=C\c2ccccc2)Sc2ccc(C(=O)N3CCN(c4ccccn4)CC3)cc21	/	4	32*	/	/	2
COc1ccc(NC(=O)c2cc3sccc3n2Cc2ccc(F)cc2)cc1OC	/	2	33*	0	-2.2	-22
Fc1ccc2nc3n(c2c1F)CCCCCC3	12	1	40*	5	-0.83	2
COc1ccc(S(=O)(=O)N2CCCCCC2)cc1N(C)S(=O)(=O)c1ccc(C)cc1	/	/	/	/	-1	/
Clc1ccc2[nH]c(-c3ccccc3)cc2c1	/	-6	42*	/	0.32	-24
COc1ccc(C(=O)Cc2ccc(OC)c(OC)c2)c(OC)c1	/	0	5	3	0.3	1
O=C(COC(=O)c1cc(S(=O)(=O)N2CCOCC2)ccc1Cl)Nc1ccc2c(c1)OCO2	16	-2	14	3	0.38	-16
CC(C)(C)c1csc(NC(=O)c2ccc(Cl)s2)n1	100*	-2	24	4	-3*	-7
Cc1onc(-c2ccccc2Cl)c1C(=O)Nc1sc2c(c1C#N)CCC2	83*	-10	30*	6	0.02	-19
CCCC(=O)Nc1ccc2nc(SCC(=O)Nc3ccc(N4CCOCC4)c(Cl)c3)sc2c1	/	-1	-1	/	-3.5*	-14
COc1ccc(S(=O)(=O)NC(CC(=O)NCc2ccco2)C(C)C)cc1 (stereo not drawn)	-7	0	38*	/	-0.2	0
CCOc1ccc(Cl)cc1CN1CCOCC1	/	-7	13	5	-0.49	12
O=C(Nc1cccc(Cl)c1)C1=Cc2cc(Cl)ccc2OC1	/	8	-13	6	0.71	-2
COc1ccc(NC(=O)/C(Cl)=C(/Cl)S(=O)Cc2ccccc2)cn1 (stereo not drawn)	/	107*	80*	-3	-0.07	8
CCCc1nnc(NC(=O)CCCN2C(=O)c3ccccc3C2=O)s1	/	3	14	-1	0.83	1
Cc1ccc(C)c2c1cc(C)c1nnc(SCc3ccccn3)n12	/	36*	90*	/	-0.16	5
N/C(Cc1ccc([N+](=O)[O-])cc1)=N\OC(=O)c1ccc2ccccc2c1	/	13	72*	-2	3.5	1
CC1CCN(S(=O)(=O)c2ccc(NC(=O)Cn3nnc(-c4ccccc4)n3)cc2)CC1	17	-4	10	7	0.98	-8
Nn1c(SCC(=O)NCCC2=CCCCC2)nnc1C(F)(F)F	/	3	8	/	0.7	2
O=C(CSc1cn(CCNC(=O)c2cccs2)c2ccccc12)NCC1CCCO1 (stereo not drawn)	1	-10	18	33*	/	6
